Calls of active or inactive are those of the source. No cut-off for these calls is given here.
Experiments:
[1] = Metabolic stability in human liver microsomes assessed as parent compound remaining preincubated for 15 mins followed by NADPH addition and measured after 1 hr by LC-MS/MS analysis; assay type: ADME, Microsome; details: time 75 min, read-out: Stability
Outline: (§1)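 Microsomal stability assessed in mouse, human, rat or dog liver microsomes with NADPH cofactor. Half-life and percent parent remaining at 60 and 120 min reported. Mean of at least two independent experiments, each in two technical replicates.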

BT-474 [2] = test: Inhibition of REV-ERBbeta in REV-ERBbeta knockout human BT-474 cells assessed as induction of BMAL1 expression at 5 uM after 24 hrs by qRT-PCR analysis; assay type: cell-based
[3] = Tolerability in CD1 mouse assessed as change in water intake at 69 micromol/kg, ip administered as 3 days on and 2 days off schedule and measured after 15 days; assay type: toxicity, organism-based; details: in vivo, dose 69 µmol/kg
Outline: (§2)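 Female CD1 mice given 69 μmol/kg (31 mg/kg) ip, 3 days daily then 2 days off, or saline. Body weight, food intake and water intake monitored daily for 15 days. Weight expressed relative to the day before treatment (100%). Mean ± SEM, n = 3.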

[4] = Cytotoxicity against HMECs; assay type: toxicity, cell-based, HMEC; details: human, HMEC cells
Outline: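 BT-474 breast cancer cells and nontumorigenic HMECs treated 48 h with concentrations up to 30 μM. CC50 derived from concentration–response viability plots. Values >30 μM assigned when viability fell by less than 50% of vehicle at 30 μM. Mean ± SEM, n ≥ 3.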

A-375 [5] = test: Cytotoxicity against human A-375 cells; assay type: functional
Outline: (§3)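 Human cancer lines (A375, MDA-MB-231, OMM-1, UPMM-2, CAPAN-2, HepG2, HT-29, HCT116) treated up to 30 μM. CC50 derived from concentration–response viability plots. Mean ± SEM, n ≥ 6. Two-tailed unpaired t test used between compounds.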

HCT-116 = test: Cytotoxicity against human HCT-116 cells; assay type: functional; outline: as §3
HepG2 = test: Cytotoxicity against human HepG2 cells; assay type: functional; outline: as §3
[6] = Tolerability in CD1 mouse assessed as reduction in body weight at 138 micromol/kg, ip measured after 2 days; assay type: toxicity, organism-based; details: in vivo, 48 h, dose 138 µmol/kg, time 2 day
Outline: (§4)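 Body weight tracked in female CD1 mice under three regimens: 138 μmol/kg (62 mg/kg) ip daily, assessed after 2 days; 138 μmol/kg every other day over 8 days; 69 μmol/kg (31 mg/kg) daily over 8 days.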

[7] = Cytotoxicity against human UPMM-2 cells; assay type: functional; outline: as §3
[8] = Tolerability in CD1 mouse assessed as reduction in body weight at 138 micromol/kg, ip administered every other day for 8 days; assay type: toxicity, organism-based; details: in vivo, 192 h, dose 138 µmol/kg, time 8 day; outline: as §4
[9] = Metabolic stability in rat liver microsomes assessed as parent compound remaining preincubated for 15 mins followed by NADPH addition and measured after 1 to 2 hrs by LC-MS/MS analysis; assay type: ADME, Microsome; details: time 75-135 min; outline: as §1
Mus musculus = test: In vivo inhibition of REV-ERB in human A375 cells xenografted in NMRI-Foxn1nu mouse assessed as increase in BMAL1 gene expression at 30 mg/kg, ip administered for 2 days and measured after 48 hrs
[10] = Inhibition of REV-ERBbeta (unknown origin) transcription expressed in HEK293 cells incubated for 24 hrs by gaussia luciferase based assay; assay type: cell-based; details: Homo sapiens, HEK293, 24 h
Outline: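 HEK-293 cells cotransfected with REV-ERBβ and a luciferase reporter driven by two repeats of a REV-ERB response element (RevRE) consensus, then treated across a concentration range. Luciferase activity is expressed as fold of DMSO vehicle, mean ± SEM, n = 6, and EC50 is taken from the concentration-response curve. A parallel reporter carrying a mutated RevRE served as a specificity control.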

[11] = Half life in CD1 mouse at 10 mg/kg, ip measured upto 24 hrs; assay type: ADME, organism-based; details: in vivo
Outline: (§5)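 Female CD1 mice given a single 10 mg/kg ip dose. Plasma concentration–time profile analyzed by noncompartmental analysis for half-life and volume of distribution. A two-compartment model was also fitted.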

A-375 [12] = test: Antitumor activity against human A-375 cells xenografted in NMRI-Foxn1nu mouse assessed as effect on autophagy by measuring increase in GFP-LC3-II expression at 30 mg/kg, ip administered for 2 days by immunoblotting analysis; assay type: functional, organism-based; details: time 2.0 day
Outline: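 Female NMRI-Foxn1nu mice bearing flank subcutaneous xenografts of GFP-LC3 reporter A375 cells, matched for tumor size, given 30 mg/kg ip or saline for 2 days. Euthanized 48 h after first injection. Tumor lysates immunoblotted with anti-LC3B for GFP-LC3-I and GFP-LC3-II. n = 3; unpaired two-tailed t test versus saline.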

HEK293 = test: Inhibition of REV-ERBbeta (unknown origin) transcription expressed in HEK293 cells harboring mutated RevRE incubated for 24 hrs by gaussia luciferase based assay; assay type: cell-based; details: Homo sapiens
Outline: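 HEK-293 cells cotransfected with REV-ERBβ and a luciferase reporter bearing a mutated RevRE that REV-ERB cannot bind. Luciferase activity expressed as fold over DMSO vehicle. Mean ± SEM, n = 6.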

[13] = Tolerability in CD1 mouse assessed as change in food intake at 69 micromol/kg, ip administered as 3 days on and 2 days off schedule and measured after 15 days; assay type: toxicity, organism-based; details: in vivo, 360 h, dose 69 µmol/kg, time 15 day; outline: as §2
BT-474 [14] = test: Induction of apoptosis in human BT-474 cells assessed as increase in cleaved PARP level after 24 hrs; assay type: functional, cell-based; details: dose 2.5-10 µM
Outline: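 BT-474 cells treated at a range of concentrations. Apoptosis read out as caspase activity and as cleaved PARP protein by immunoblot.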

[15] = Volume of distribution in CD1 mouse at 10 mg/kg, ip measured upto 24 hrs; assay type: ADME, organism-based; details: in vivo; outline: as §5
[16] = Metabolic stability in dog liver microsomes assessed as half life preincubated for 15 mins followed by NADPH addition and measured after 1 to 2 hrs by LC-MS/MS analysis; assay type: ADME, Canis lupus familiaris, Microsome; details: liver microsomes, time 75-135 min; outline: as §1
[17] = Tolerability in CD1 mouse assessed as appearance of arched backs at 138 micromol/kg, ip; assay type: toxicity; details: in vivo, dose 138 µmol/kg
Outline: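 Female CD1 mice given daily ip injections at 138 μmol/kg (62 mg/kg). Animals observed for arched backs and lethargy.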

HT-29 = test: Cytotoxicity against human HT-29 cells; assay type: functional; outline: as §3
A375 (human) = test: Inhibition of autophagy in human A375 cells expressing EGFP-LC3B assessed as increase in LC3-II protein level at 2.5 uM after 24 hrs by immunoblotting analysis
[18] = Metabolic stability in rat liver microsomes assessed as half life preincubated for 15 mins followed by NADPH addition and measured after 1 to 2 hrs by LC-MS/MS analysis; assay type: ADME, Microsome; details: liver microsomes, time 75-135 min; outline: as §1
[19] = Metabolic stability in human liver microsomes assessed as half life preincubated for 15 mins followed by NADPH addition and measured after 1 to 2 hrs by LC-MS/MS analysis; assay type: ADME, Microsome; details: liver microsomes, time 75-135 min; outline: as §1
[20] = Metabolic stability in mouse liver microsomes assessed as half-life preincubated for 15 mins followed by UDPGA addition and measured after 2 hrs by LC-MS/MS analysis
[21] = Cytotoxicity against human OMM-1 cells; assay type: functional; outline: as §3

**Q.** Which results are given for `Fc1ccc(C2(NCc3ccc(F)c(CC4CCNCC4)c3)CCCC2)cc1`?
**A.** remaining at 1 h [1]: 81%; inhibition (BT-474 [2]): inactive; Activity [3]: Non-Toxic; CC50 [4]: > 30000 nM; CC50 (A-375 [5]): 2560 nM; CC50 (HCT-116): 4560 nM; CC50 (HepG2): 1490 nM; Activity [6]: Toxic; CC50 [7]: 1090 nM; Activity [8]: Toxic; Stability [9]: 98%; inhibition (Mus musculus): Active; EC50 [10]: 3610 nM; t1/2 [11]: 9.67 h; Activity (A-375 [12]): Active; inhibition (HEK293): inactive; Activity [13]: Non-Toxic; Activity (BT-474 [14]): Dose-Dependent Effect; Vd [15]: 106.07 L/kg; half-life [16]: > 1 h; Activity [17]: Non-Toxic; CC50 (HT-29): 4740 nM; inhibition (A375 (human)): Active; half-life [18]: > 1 h; half-life [19]: > 2 h; t1/2 at 2 h [20]: > 2 h; CC50 [21]: 1140 nM

— ChEMBL document CHEMBL5344432, “Identification of a Dual Autophagy and REV-ERB Inhibitor with in Vivo Anticancer Efficacy” (J Med Chem, 2024)
